Most compounds without a hit are left out; they make up all but 2.9% or so of the library.
A3G deaminase: APOBEC3G (human) deaminase inhibition; Q9HC16; inhibition, % at 20 µM; 0.28% of 330,000 active; recombinant A3G, ssDNA deamination FAM/TAMRA fluorescence;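 active = inhibition of at least 40% at 20 µM, with no more than 30% in the related APOBEC3A deaminase screen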;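 also: plate controls were DMSO wells with A3G for no effect and wells lacking A3G enzyme for full effect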
HCV NS3 hel inh: HCV NS3 helicase inhibition | inhibition, % at 10.9 µM | 0.56% of 290,000 active | NS3 helicase DNA unwinding, Cy5 molecular beacon fluorescence;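 active = inhibition above the mean of all tested compounds plus 3 SD, set per campaign, cut at about 35% in these data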;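 also: 0% = DMSO wells and 100% = thioflavine S control wells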
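Assay system – hepatitis C virus NS3 helicase domain fragment enzyme · Buffer or medium – MOPS pH 6.5, MgCl2, DTT, Tween20, BSA · Reagent – Cy5/quencher beacon DNA duplex and ATP to start · Compound – single 10.9 µM dose · Timing – 1 h at 25 °C · Technique – Cy5 beacon fluorescence read at start and 1 h · Measure – % inhibition of unwinding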
APOBEC3A inh: human APOBEC3A DNA deaminase inhibition; P31941; recombinant A3A, FAM/TAMRA ssDNA deamination fluorescence; inhibition, % at 20 µM; 0.41% of 330,000 active; AID 493011;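 active = at least 40% inhibition at 20 µM here, with at most 30% in a related deaminase screen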;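 also: plate controls were A3A with DMSO for no effect and wells lacking A3A enzyme for full effect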
Target sequence (P31941 whole entry, looked up): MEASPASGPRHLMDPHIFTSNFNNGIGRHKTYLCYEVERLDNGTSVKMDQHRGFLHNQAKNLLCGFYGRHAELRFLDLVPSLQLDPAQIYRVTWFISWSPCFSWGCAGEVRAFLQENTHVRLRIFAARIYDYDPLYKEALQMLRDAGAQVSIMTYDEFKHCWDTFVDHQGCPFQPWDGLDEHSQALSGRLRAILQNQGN
ABHD5-PLIN5 inh: blocks binding of human ABHD5 to perilipin-5 | Q00G26+Q8WTS1 | Split G. princeps luciferase complementation, luminescence, 4 h | inhibition, % at 4 µM | 0.78% of 360,000 active;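 active = inhibition above the mean inhibition across every tested compound plus 3 SD, cut at about 22% in these data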;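 also: 0% = DMSO only wells and the 100% control is not disclosed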
PRMT1 inh: blocks human protein arginine methyltransferase 1; inhibition, % at 2.79 µM; 1.3% of 370,000 active; recombinant PRMT1, activity-based probe fluorescence polarization;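 active = inhibition above about 21% made by adding two undisclosed values, limit read from the data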
Target sequence (Q99873 whole entry, looked up): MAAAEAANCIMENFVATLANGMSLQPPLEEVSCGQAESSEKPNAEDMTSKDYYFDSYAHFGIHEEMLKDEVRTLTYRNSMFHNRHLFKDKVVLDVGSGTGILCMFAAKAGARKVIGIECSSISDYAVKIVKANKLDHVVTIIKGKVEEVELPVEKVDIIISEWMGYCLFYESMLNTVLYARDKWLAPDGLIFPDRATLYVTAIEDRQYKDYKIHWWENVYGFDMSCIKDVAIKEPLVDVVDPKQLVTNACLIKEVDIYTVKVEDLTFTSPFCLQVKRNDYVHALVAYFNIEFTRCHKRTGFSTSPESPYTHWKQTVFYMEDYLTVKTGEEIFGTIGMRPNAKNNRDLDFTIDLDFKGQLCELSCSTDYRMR
core dimer inh: blocks dimerization of HCV core protein; TR-FRET GST/Flag-core106 dimerization, 1536-well; inhibition, % at 5 µM; 0.33% of 300,000 active;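 active = inhibition above the mean of all tested compounds plus 3 SD, set per screening campaign, cut at about 45% in these data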
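Material: GST/Flag-tagged HCV core106 proteins. Incubation: 4 h, 22.5 °C incubation. Read-out basis: inhibition (%) from 671 over 617 nm ratio. Measured by: TR-FRET, excitation 340 nm, emission 617 and 671 nm.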
* = called active by the depositor; . = no result shown.

SMILES	A3G deaminase	HCV NS3 hel inh	APOBEC3A inh	ABHD5-PLIN5 inh	PRMT1 inh	core dimer inh
CN(C(=O)c1ccc(Br)o1)C1(C)CCS(=O)(=O)C1 (stereo not drawn)	3.9	8.1	-1.0	-4.9	0.3	-4.6
O=C1CCCC2=C1C(c1ccc(O)c(O)c1)c1c(ccc3ncccc13)N2 (stereo not drawn)	16.8	26.3	11.4	-4.1	21.2*	10.2
COc1ccc(C(=O)CSc2nnc(-c3cccs3)n2-c2ccccc2)cc1	-2.5	-4.7	-4.2	-1.5	-0.2	-31.8
CCCCC1=CC2=C(c3ccco3)C(=O)C(C)(OC(=O)c3ccc(OC)cc3)C(=O)C2=CN1C1CCCC1 (stereo not drawn)	-4.8	.	-3.7	.	.	58.6*
Cc1c(N2C(=O)/C(=C\c3ccc(N(C)C)cc3)N(C)C2=S)c(=O)n(-c2ccccc2)n1C	.	1.0	.	22.4*	-5.4	-2.2
O=S(=O)(CC1NCCc2ccccc21)NCCc1ccccc1 (stereo not drawn)	.	.	.	.	4.3	.
CC(C)OCCCN1CC(=O)N2C(c3ccccc3)c3[nH]c4ccccc4c3C[C@H]2C1=O (stereo partly drawn)	-3.9	3.7	-1.0	1.6	-0.8	-8.1
Cc1c(N2C(=O)c3ccc4c5c(ccc(c35)C2=O)CC4)c(=O)n(-c2ccccc2)n1C	38.4	15.0	7.7	0.7	.	81.7*
COc1cc(C2C(C#N)=C(N)N(c3ccc(F)cc3)C3=C2S(=O)(=O)CC3)ccc1O (stereo not drawn)	-5.7	15.1	-2.4	0.6	24.6*	6.5
CC1(C)CC(=O)C2=C(C1)NC(=O)CC2	.	.	.	0.7	7.9	.
CCCCC(=O)N(C)c1c(C)nc2ccc(C(=O)N(C)CCN(C)C)cn12	.	.	.	3.4	-1.6	.
CCN(CCc1ccccc1)c1ccc2c(c1)C1CC2CCN1Cc1ccccc1 (stereo not drawn)	.	.	.	-2.9	0.4	.
C/C(=N\NC(=O)c1nnn(-c2nonc2N)c1CN1CCc2ccccc21)c1ccccc1O	-5.1	5.0	-5.7	-3.4	5.2	5.8
O=C(Nc1cccc(S(=O)(=O)NC2=NCCC2)c1)c1cc(-c2ccco2)nc2ccccc12	78.0	44.8*	86.4	8.3	14.4	76.0*
Cc1nnc(SCC(=O)c2ccc(Cl)cc2)n(N)c1=O	14.6	11.8	-8.7	-30.0	37.3*	-1.2
CC(OC(=O)c1ccc(S(C)(=O)=O)c([N+](=O)[O-])c1)C(=O)NC1C2CC3CC(C2)CC1C3 (stereo not drawn)	.	.	.	22.6*	8.8	.
COC(=O)[C@]12C[C@H](CC(=O)NCc3cccc(C(F)(F)F)c3)C(=O)N(CCc3ccc(OC)c(OC)c3)C1=C[C@H](COCc1ccccc1)O[C@@H]2C	.	.	.	.	-2.5	.
COC(=O)C(Sc1ccc(Cl)cc1)C1SC(=S)N(Cc2ccccc2)C1=O (stereo not drawn)	.	.	.	21.7	3.3	.
CC1CCN(CC(O)COC2CC(C)CC(C)(C)C2)CC1 (stereo not drawn)	-10.8	.	-4.0	0.1	3.6	2.4
CC1(C(=O)NS(=O)(=O)c2ccccc2Cl)CCN1C(=O)c1cccc2ccccc12 (stereo not drawn)	.	.	.	-1.3	-0.7	.
Cc1nnc(NC(=O)COc2ccc3c(C)cc(=O)oc3c2)s1	5.8	8.8	2.0	-3.4	5.9	79.0*
CC(C)(C)c1ccc(-c2nnc(SCC(=O)Nc3ccc(S(=O)(=O)Nc4nccs4)cc3)n2-c2ccc(Cl)cc2)cc1	.	.	.	.	2.7	.
Cc1c(Cl)cccc1NC(=O)CSc1nncn1-c1ccccn1	-8.1	0.0	-1.5	6.4	24.5*	-1.2
CN(c1ccccc1)c1ccc(/C=C/[N+](=O)[O-])cc1	.	4.6	.	87.9*	-9.1	-0.9
Cc1ccc(Nc2n[nH]c(=S)s2)cc1F	.	.	.	-18.0	21.5*	.
SMILES	A3G deaminase	HCV NS3 hel inh	APOBEC3A inh	ABHD5-PLIN5 inh	PRMT1 inh	core dimer inh
CN(Cc1cccc(F)c1)C(=O)c1cc(S(=O)(=O)N2CCOCC2)ccc1N1CCCC1	-2.9	.	0.5	-4.3	-1.2	.
CCN(CC)c1ccc(NS(=O)(=O)c2ccc3c(c2)oc(=O)n3C)c(C)c1	4.3	8.0	10.1	-9.5	24.8*	-15.8
CS(=O)(=O)c1ncc(Cl)c(C(=O)Nc2ccc(N3CCOCC3)cc2)n1	-4.3	1.4	-3.8	60.3*	.	-6.2
CN(C)CCNS(=O)(=O)c1ccc(N2CCc3ccccc32)c([N+](=O)[O-])c1	-5.6	-37.7	0.4	0.1	-4.6	-11.1
CC1(C)Nc2ccc(O)cc2-c2c1ssc2=S	-5.2	28.1	-0.1	-18.9	22.1*	-0.7
CCN(CC)C(=S)Sc1c(-c2ccccc2)c2cc(Cl)ccc2[nH]c1=O	-3.6	-2.5	-2.7	10.3	24.3*	5.1
Cc1ccc(-c2nc3ccccc3o2)cc1NC(=S)NC(=O)/C=C/c1ccco1	-4.6	8.8	11.6	4.1	2.1	55.7*
COc1ccc(S(=O)(=O)NC2CC(=O)N(c3ccc4c(c3)OCCO4)C2)cc1 (stereo not drawn)	-10.2	.	-1.7	-12.2	0.8	1.3
O=C1c2ccccc2C(=O)N1c1cccc(-c2csc(Nc3ccc4c(c3)OCO4)n2)c1	.	24.3	.	.	.	49.1*
CCOC(=S)SCC(=O)Nc1nc(-c2ccc(Br)cc2)cs1	-6.6	4.3	-2.9	-1.5	10.7	5.3
Cc1cc(C)c(S(=O)(=O)NCCSCc2ccco2)c(C)c1	0.5	.	12.9	13.4	24.1*	.
Cn1c2ccccc2c2ncn(Cc3ccco3)c(=O)c21	3.8	14.0	0.0	13.3	6.3	-0.9
C#CCOCCOCCOCCNc1nc(N2CCOCC2)nc(N2CCN(C(=O)CCCCCCCCCCNC(=O)[C@H](CO)n3cc(CCCCCN)nn3)CC2)n1	-1.6	.	1.4	4.0	-0.6	-28.0
Cc1ccc(-c2csc(NC(=O)c3ccno3)n2)cc1	-1.7	7.0	4.8	5.1	10.4	61.9*
COc1ccc(/C=c2\s/c(=C(/C#N)C(=O)NCc3ccco3)n(-c3ccccc3)c2=O)cc1	-5.0	7.9	0.9	13.0	-1.7	58.3*
S=c1nc(Cc2ccc(Cl)cc2)[nH]c2ccccc12	-3.4	-2.0	-3.0	2.2	0.0	53.8*
O=C1OC(Nc2cc(Br)cc3cccnc23)c2ccccc21 (stereo not drawn)	18.9	6.8	11.2	-11.0	31.0*	18.6
N#CC(CC(=O)c1ccc(F)cc1)c1ccc2c(c1)OCO2 (stereo not drawn)	-2.8	-6.6	1.0	-8.8	-0.7	-2.9
O=C(/C=C/c1ccco1)NC(=S)Nc1cccc(-c2nc3ccccc3o2)c1	-7.2	31.4	1.1	12.1	9.5	56.0*
N#Cc1ccc(C(=O)NNC(=O)c2cccc(S(=O)(=O)N3CCOCC3)c2)cc1	-4.8	.	0.6	1.8	0.5	.
COc1ccc(/C=N/c2c(-c3ccc(OC)cc3)nc3n2CCS3)cc1	1.2	-7.6	0.4	-24.4	9.3	-15.6
CCCCCCCC#Cc1ccccc1/C=N/S(=O)c1ccc(C)cc1 (stereo not drawn)	60.9*	7.2	-5.5	.	.	-0.7
CC(=O)Nc1ccc(SC[C@H](Cc2ccccc2)N2CC[C@@H](O)CCC2=O)cc1	-2.0	.	2.6	-4.4	7.0	.

Screening results deposited in PubChem BioAssay by several laboratories.
